The results in this text go back to ChEMBL document CHEMBL4411328, “Synthesis and Structural/Functional Characterization of Selective M14 Metallocarboxypeptidase Inhibitors Based on Phosphinic Pseudopeptide Scaffold: Implications on the Design of Specific Optical Probes” (J Med Chem, 2019).

The structures appear in SMILES notation. Active and inactive are the calls of the source. The rule behind the calls is not given here.

Data set [1] addresses T1, Carboxypeptidase A1 (Homo sapiens, UniProt P15085).
T1 sequence (P15085 whole entry): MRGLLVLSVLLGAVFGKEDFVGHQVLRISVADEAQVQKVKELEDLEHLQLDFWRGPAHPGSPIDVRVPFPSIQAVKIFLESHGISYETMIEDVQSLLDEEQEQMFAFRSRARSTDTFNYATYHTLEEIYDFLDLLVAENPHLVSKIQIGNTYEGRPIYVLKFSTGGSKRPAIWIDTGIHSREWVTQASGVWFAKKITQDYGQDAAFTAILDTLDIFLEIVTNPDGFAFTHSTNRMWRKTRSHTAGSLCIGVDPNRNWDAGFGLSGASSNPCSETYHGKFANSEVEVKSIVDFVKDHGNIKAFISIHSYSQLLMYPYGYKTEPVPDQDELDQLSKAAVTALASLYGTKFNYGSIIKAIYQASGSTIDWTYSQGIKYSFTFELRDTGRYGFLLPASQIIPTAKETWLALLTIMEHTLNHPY
Briefly: Inhibition of human CPA1 using AAFP as substrate preincubated for 45 mins to 2 hrs measured at 30 sec intervals for 15 mins by UV/vis-spectrophotometry. The procedure, abridged:
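hCPA1 was used at 1.0x10-8 M with AAFP substrate at 1.0x10-4 M, read at 355 nm. Enzyme and inhibitor were preincubated 45 min at 37 °C before substrate was added. Initial velocities were read every 30 sec for 15 min, in triplicate. Apparent Ki came from a fit to the tight-binding equation.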

In data set [2] the target is T2, Carboxypeptidase A1 (Homo sapiens) (UniProt P15085).
T2 sequence (whole entry): T1 sequence (P15085 whole entry)
Briefly: Inhibition of human CPA1 using AAFP as substrate assessed as dissociation rate constant measured at pre-steady state by spectrophotometry.

The target in data set [3] is T1, Carboxypeptidase A1. Briefly: Inhibition of human CPA1 using AAFP as substrate assessed as apparent first-order rate constant measured at pre-steady state by measuring Koff/Kon ratio by spectrophotometry. The settings on record: read-out: Ki(app).
In data set [4] the target is T2, Carboxypeptidase A1 (Homo sapiens). Briefly: Inhibition of human CPA1 using AAFP as substrate assessed as association rate constant measured at pre-steady state by spectrophotometry.
Data set [5] concerns the target T1, Carboxypeptidase A1. Briefly: Inhibition of human CPA1 using AAFP as substrate measured at pre-steady state by spectrophotometry.
In data set [6] the target is T3, Carboxypeptidase B (Homo sapiens) (UniProt P15086).
T3 sequence (whole entry): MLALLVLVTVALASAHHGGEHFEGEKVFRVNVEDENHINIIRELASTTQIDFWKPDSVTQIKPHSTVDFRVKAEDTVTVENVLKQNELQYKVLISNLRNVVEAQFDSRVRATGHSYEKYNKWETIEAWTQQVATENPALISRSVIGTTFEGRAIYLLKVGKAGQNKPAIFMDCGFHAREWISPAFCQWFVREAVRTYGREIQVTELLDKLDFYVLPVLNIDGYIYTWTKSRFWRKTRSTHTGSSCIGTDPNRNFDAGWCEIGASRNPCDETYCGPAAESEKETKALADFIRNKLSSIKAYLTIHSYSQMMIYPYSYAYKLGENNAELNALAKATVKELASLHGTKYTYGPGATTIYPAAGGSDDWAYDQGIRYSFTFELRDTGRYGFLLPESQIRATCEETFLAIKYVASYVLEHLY
Briefly: Inhibition of human CPB1 at 1 nM to 1 mM using AAFA as substrate preincubated for 45 mins to 2 hrs measured at 30 sec intervals for 15 mins by UV/vis-spectrophotometry. The procedure, abridged: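 hCPB1 was used at 6.0x10-9 M with 1.0x10-4 M AAFA, read at 355 nm. After 45 min preincubation with inhibitor at 37 °C, residual activity at varied inhibitor concentrations was followed for 15 min at 30 sec intervals, in triplicate. Kiapp was fitted with the tight-binding equation.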

For data set [7], the target named is Carboxypeptidase B2 (Homo sapiens) (UniProt Q96IY4). Briefly: Inhibition of human TAFI at 1 nM to 1 mM using AAFA as substrate preincubated for 45 mins measured at 30 sec intervals for 15 mins by UV/vis-spectrophotometry. The procedure, abridged:
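Absorbance at 355 nm. Preincubation 45 min at 37 °C with inhibitor before substrate addition. Initial velocities from 30-sec reads over 15 min; triplicates.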

Data set [8] addresses Carboxypeptidase N catalytic chain (Homo sapiens) (UniProt P15169). Briefly: Inhibition of human CPN at 1 nM to 1 mM using N-(3-[2-furyl]acryloyl)-alanyl-lysine-OH as substrate preincubated for 45 mins measured at 30 sec intervals for 15 mins by UV/vis-spectrophotometry. The procedure, abridged: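 hCPN at 2.0x10-9 M with 2.0x10-4 M FAAK substrate in 20 mM Tris-HCl pH 7.5, 100 mM NaCl, followed at 330 nm. Enzyme and inhibitor preincubated 45 min at 37 °C before substrate. Initial velocities read every 30 sec over 15 min, triplicate.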

For data set [9], the target named is Matrix metalloproteinase-9 (Homo sapiens, UniProt P14780). Briefly: Inhibition of human MMP9 using fluorogenic Mca-Pro-Leu-Gly-Leu-Dpa-Ala-Arg-NH2 peptide as substrate preincubated for 45 mins measured at 30 sec intervals for 15 mins by UV/vis-spectrophotometry. In outline:
(§1)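 MMPs at nanomolar level with fluorogenic Mca-Pro-Leu-Gly-Leu-Dpa-Ala-Arg-NH2 substrate in 50 mM Tris-HCl pH 6.8, 10 mM CaCl2. Enzyme, inhibitor and buffer preincubated 45 min at 37 °C, then substrate added; initial velocities from 30-sec reads over 15 min, in triplicate.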

Data set [10] can be described thus: Drug uptake in CPA3 expressing human HeLa cells at 1 to 5 uM treated for 6 hrs followed by cell wash and measured by DAPI-staining based fluorescence confocal microscopy. Format: ADME. In outline:
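HeLa cells with cytoplasmic hCPA3 expression were treated 6 h with the fluorescent probe at 1 or 5 µM, washed, then imaged by fluorescence confocal microscopy for internalization and co-localization with CPA3.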

In a further data set the target is Stromelysin-2 (Homo sapiens, UniProt P09238). Briefly: Inhibition of human MMP10 using fluorogenic Mca-Pro-Leu-Gly-Leu-Dpa-Ala-Arg-NH2 peptide as substrate preincubated for 45 mins measured at 30 sec intervals for 15 mins by UV/vis-spectrophotometry. In outline:
as §1

The target in data set [11] is Macrophage metalloelastase (Homo sapiens, UniProt P39900). Briefly: Inhibition of human MMP12 using fluorogenic Mca-Pro-Leu-Gly-Leu-Dpa-Ala-Arg-NH2 peptide as substrate preincubated for 45 mins measured at 30 sec intervals for 15 mins by UV/vis-spectrophotometry. In outline: as §1
Another data set deals with Papain (Carica papaya) (UniProt P00784). Briefly: Inhibition of papaya papain at 1 nM to 1 mM using L-pyroglutamyl-Lphenylalanyl-L-leucine-p-nitroanilide peptide as substrate preincubated for 45 mins measured at 30 sec intervals for 15 mins by UV/vis-spectrophotometry. The procedure, abridged: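 Papain 4.5x10-8 M, PFLNA substrate 4.0x10-4 M, buffer 100 mM phosphate pH 6.5, 100 mM KCl, 0.1 mM EDTA, 3 mM DTT, 0.05% w/v Brij-35; read at 414 nm. 45 min preincubation at 37 °C with inhibitor; initial velocities, 30-sec reads for 15 min, triplicate.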

For the next data set, the species on record is Bos taurus. Briefly: Inhibition of bovine trypsin at 1 nM to 1 mM using Nalpha-benzoyl-L-arginine 4-nitroanilide hydrochloride as substrate preincubated for 45 mins measured at 30 sec intervals for 15 mins by UV/vis-spectrophotometry.

Chain of Papain (Carica papaya) (P00784 whole entry): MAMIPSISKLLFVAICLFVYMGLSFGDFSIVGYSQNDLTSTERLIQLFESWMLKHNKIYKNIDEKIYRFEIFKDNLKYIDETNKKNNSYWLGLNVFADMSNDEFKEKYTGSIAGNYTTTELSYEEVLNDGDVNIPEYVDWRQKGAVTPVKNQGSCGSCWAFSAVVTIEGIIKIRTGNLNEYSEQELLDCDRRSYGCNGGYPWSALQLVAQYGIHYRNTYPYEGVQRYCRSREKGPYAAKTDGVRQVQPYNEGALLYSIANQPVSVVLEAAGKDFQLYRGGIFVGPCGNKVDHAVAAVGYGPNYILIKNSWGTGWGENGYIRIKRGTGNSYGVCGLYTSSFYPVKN
Chain of Carboxypeptidase B2 (Homo sapiens) (Q96IY4 whole entry): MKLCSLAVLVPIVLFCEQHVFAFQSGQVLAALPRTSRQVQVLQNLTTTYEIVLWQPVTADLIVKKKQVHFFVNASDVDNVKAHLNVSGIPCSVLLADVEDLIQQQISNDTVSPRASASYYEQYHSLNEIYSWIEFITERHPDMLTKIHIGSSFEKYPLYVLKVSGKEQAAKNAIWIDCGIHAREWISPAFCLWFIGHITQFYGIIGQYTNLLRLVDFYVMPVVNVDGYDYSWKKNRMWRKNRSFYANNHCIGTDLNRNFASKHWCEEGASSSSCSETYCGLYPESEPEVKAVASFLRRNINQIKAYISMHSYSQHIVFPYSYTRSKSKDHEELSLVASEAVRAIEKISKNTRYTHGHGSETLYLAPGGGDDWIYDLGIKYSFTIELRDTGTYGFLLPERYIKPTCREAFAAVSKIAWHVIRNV
Chain of Stromelysin-2 (P09238 whole entry): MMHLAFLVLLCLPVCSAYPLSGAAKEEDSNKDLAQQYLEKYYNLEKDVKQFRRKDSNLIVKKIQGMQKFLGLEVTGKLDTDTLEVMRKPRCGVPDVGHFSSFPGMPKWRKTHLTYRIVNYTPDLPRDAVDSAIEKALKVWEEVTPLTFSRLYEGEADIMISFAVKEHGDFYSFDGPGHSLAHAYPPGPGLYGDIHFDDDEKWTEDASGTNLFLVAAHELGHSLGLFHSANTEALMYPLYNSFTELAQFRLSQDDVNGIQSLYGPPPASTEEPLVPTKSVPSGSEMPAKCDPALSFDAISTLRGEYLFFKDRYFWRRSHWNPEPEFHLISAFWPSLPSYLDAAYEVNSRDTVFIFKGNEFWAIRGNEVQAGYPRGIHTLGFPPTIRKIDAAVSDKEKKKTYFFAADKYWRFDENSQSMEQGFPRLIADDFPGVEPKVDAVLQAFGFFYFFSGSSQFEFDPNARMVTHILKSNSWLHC
Chain of Matrix metalloproteinase-9 (P14780 whole entry): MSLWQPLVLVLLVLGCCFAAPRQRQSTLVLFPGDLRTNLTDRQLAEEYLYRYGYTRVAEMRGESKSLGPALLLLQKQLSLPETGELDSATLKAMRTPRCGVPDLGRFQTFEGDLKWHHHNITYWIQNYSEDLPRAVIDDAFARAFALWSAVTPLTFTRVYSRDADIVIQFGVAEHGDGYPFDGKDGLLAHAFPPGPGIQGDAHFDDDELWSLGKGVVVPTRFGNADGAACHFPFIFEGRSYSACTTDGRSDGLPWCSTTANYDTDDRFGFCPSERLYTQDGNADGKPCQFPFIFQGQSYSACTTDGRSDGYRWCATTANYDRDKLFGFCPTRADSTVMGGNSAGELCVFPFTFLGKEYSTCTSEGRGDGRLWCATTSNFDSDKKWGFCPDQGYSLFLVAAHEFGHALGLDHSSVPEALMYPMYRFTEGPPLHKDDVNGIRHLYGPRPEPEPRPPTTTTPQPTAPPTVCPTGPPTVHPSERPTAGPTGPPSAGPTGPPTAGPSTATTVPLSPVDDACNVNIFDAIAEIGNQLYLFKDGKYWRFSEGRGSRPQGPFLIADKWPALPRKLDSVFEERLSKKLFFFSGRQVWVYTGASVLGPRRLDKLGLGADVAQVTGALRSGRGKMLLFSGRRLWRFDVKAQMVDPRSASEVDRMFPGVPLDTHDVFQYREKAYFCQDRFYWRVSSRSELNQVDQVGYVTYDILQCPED
Chain of Carboxypeptidase N catalytic chain (Homo sapiens) (P15169 whole entry): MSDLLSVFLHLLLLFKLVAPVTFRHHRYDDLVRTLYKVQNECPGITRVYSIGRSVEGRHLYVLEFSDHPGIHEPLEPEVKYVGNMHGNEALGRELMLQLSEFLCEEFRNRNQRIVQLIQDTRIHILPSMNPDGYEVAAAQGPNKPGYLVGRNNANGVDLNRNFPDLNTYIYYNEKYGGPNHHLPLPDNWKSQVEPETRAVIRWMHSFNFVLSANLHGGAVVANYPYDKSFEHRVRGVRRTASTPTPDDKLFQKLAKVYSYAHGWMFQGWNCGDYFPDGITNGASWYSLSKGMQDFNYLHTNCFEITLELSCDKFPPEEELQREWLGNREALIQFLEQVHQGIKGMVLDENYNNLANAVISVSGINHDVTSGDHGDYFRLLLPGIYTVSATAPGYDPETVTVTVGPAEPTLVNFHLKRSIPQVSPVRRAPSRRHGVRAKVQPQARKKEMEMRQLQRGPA
Chain of Macrophage metalloelastase (P39900 whole entry): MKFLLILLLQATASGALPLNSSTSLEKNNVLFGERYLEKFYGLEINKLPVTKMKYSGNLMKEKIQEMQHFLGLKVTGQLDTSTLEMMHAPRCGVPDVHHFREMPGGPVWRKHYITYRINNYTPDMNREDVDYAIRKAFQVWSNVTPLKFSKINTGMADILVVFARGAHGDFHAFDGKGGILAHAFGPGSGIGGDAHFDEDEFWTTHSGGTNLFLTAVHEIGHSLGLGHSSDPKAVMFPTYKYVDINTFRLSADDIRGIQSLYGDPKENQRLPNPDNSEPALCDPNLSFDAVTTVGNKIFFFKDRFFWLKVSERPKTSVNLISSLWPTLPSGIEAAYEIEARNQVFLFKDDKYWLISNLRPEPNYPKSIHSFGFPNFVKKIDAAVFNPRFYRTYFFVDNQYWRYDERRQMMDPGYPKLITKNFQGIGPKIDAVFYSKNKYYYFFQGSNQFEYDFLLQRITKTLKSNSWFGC

Take `C[C@H](NC(=O)[C@H](Cc1ccc(O)cc1)NC(=O)COCCOCCNC(=O)CCOCCOCCOCCNC(=O)CCc1ccc(C(=C\C=C2\N(CCCCS(=O)(=O)O)c3ccc4c(S(=O)(=O)[O-])cc(S(=O)(=O)O)cc4c3C2(C)C)/C=C/C2=[N+](CCCCS(=O)(=O)O)c3ccc4c(S(=O)(=O)O)cc(S(=O)(=O)O)cc4c3C2(C)C)cc1)P(=O)(O)C[C@@H](CCc1ccccc1)C(=O)O`: the Ki on Carboxypeptidase A1 [1] stood at 0.089 nM; on Carboxypeptidase A1 [3], 0.24 nM; on Carboxypeptidase A1 [5], 0.07 nM; in data set [9] it was 2590 nM; at Stromelysin-2 it was 983 nM; in data set [11] it was 1340 nM. The K in data set [2] turned out to be 4.8 ×10⁻⁵ /s; in data set [4], 2.03 ×10⁵ /M/s. Besides, the inhibition entry (in data set [6]; in data set [7]; in data set [8]; on Papain (Carica papaya); in the data set filed under Bos taurus) was “inactive” throughout. The Drug uptake result in data set [10] was “Not Active”.
Turning to `CC(=O)N[C@@H](Cc1ccc(O)cc1)C(=O)N[C@@H](C)P(=O)(O)C[C@@H](CCc1ccccc1)C(=O)O`, the Ki stood at 0.107 nM at Carboxypeptidase A1 [1], 0.53 nM on Carboxypeptidase A1 [3] and 0.16 nM on Carboxypeptidase A1 [5]. In addition, the K amounted to 7.6 ×10⁻⁵ /s in data set [2] and 1.44 ×10⁵ /M/s in data set [4]. For the same compound, the inhibition result in [6] was “inactive”.
At Carboxypeptidase A1 [1], `CC(=O)N[C@@H](CO)C(=O)N[C@@H](C)P(=O)(O)C[C@@H](CCc1ccccc1)C(=O)O` registered a Ki of 5.9 nM. Further, the inhibition entry in data set [6] is “inactive”.
Regarding `CC(=O)NCCOCCOCC(=O)N[C@@H](Cc1ccc(O)cc1)C(=O)N[C@@H](C)P(=O)(O)C[C@@H](CCc1ccccc1)C(=O)O`, the Ki on Carboxypeptidase A1 [1] was 0.129 nM; on Carboxypeptidase A1 [3], 0.53 nM; at Carboxypeptidase A1 [5], 0.16 nM. In addition, the K in data set [2] turned out to be 7 ×10⁻⁵ /s; in data set [4], 1.33 ×10⁵ /M/s. Further, in data set [6], the inhibition result is “inactive”.
With `CC(=O)N[C@@H](CC(C)C)C(=O)N[C@@H](C)P(=O)(O)C[C@@H](CCc1ccccc1)C(=O)O`, the Ki at Carboxypeptidase A1 [1] came to 0.087 nM; on Carboxypeptidase A1 [3], 0.47 nM; at Carboxypeptidase A1 [5], 0.14 nM. For the same compound, the results for the K in data set [2] and in data set [4] were 6 ×10⁻⁵ /s and 1.27 ×10⁵ /M/s, respectively. Further, the inhibition entry in data set [6] is “inactive”.
`CC(=O)N1CCC[C@H]1C(=O)N[C@@H](C)P(=O)(O)C[C@@H](CCc1ccccc1)C(=O)O`: the Ki on Carboxypeptidase A1 [1] worked out at 1.7 nM. Also, the inhibition entry in data set [6] was “inactive”.
For `CC(=O)N[C@@H](CC(C)C)C(=O)N[C@@H](Cc1ccccc1)P(=O)(O)C[C@@H](CCc1ccccc1)C(=O)O`, in that order: 0.08 nM and “inactive”.
For `CC(=O)N[C@@H](CCCCN)C(=O)N[C@@H](C)P(=O)(O)C[C@@H](CCc1ccccc1)C(=O)O`, in that order: 1.2 nM and “inactive”.
For `C[C@H](NC(=O)[C@H](Cc1ccc(O)cc1)NC(=O)COCCOCCN)P(=O)(O)C[C@@H](CCc1ccccc1)C(=O)O`, in that order: 0.3 nM and “inactive”.
In turn, `CC(=O)N[C@@H](CCC(=O)O)C(=O)N[C@@H](C)P(=O)(O)C[C@@H](CCc1ccccc1)C(=O)O` showed a Ki on Carboxypeptidase A1 [1] of 3.1 nM. Also, in [6], the inhibition result is “inactive”.
